XiGFP reactiv: activators of inactive X chromosome reactivation, primary screen, imaging, XiGFP fibroblasts, GFP high-content imaging, set 2 | XiGFP mouse fibroblasts, % GFP-positive cells imaging, 3 d; cells co-treated with 5-aza-dC sensitizer; scaled so ellipticine positive control = 100% | hit rate 0.055% among 360,000 | activation, % at 7.58 µM | AID 743238, 2013;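 active means mean normalized replicate activation at least 10% and every replicate at or above 10%; inconclusive means only one of the two criteria met; inactive means mean below 10% and not all replicates reach 10%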;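 further: 0% = median of on-plate neutral control wells and 100% = ellipticine 6 µM median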
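System: 68-5-11 XiGFP fibroblast line; Timing: 3 days compound exposure; Compound dosing: one concentration, pinned; Benchmarks: positive control ellipticine, 6 µM final; Buffer or medium: DMEM containing 5-aza-dC.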
TROY signal inh: inhibitors of TROY-driven NF-kB signaling, primary screen, Q293 LMP1-TROYcd cells, NF-kB luciferase, uHTS; Q293 LMP1-TROYcd NF-kB luciferase reporter, 4 h; inhibition, % at 10 µM; hit rate 0.98% among 360,000; AID 1347056, 2019;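 active means compounds whose plate-normalised and pattern-corrected inhibition of the luciferase reporter signal at the single screening dose is 50% or more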
EWS-Fli inh: EWS/Fli-driven NR0B1 reporter inhibitors, primary screen, A673 cells, NR0B1 luciferase, luminescence, MLPCN library; inhibition, % at 12.6 µM; hit rate 0.67% among 350,000; AID 651661, 2012; viability-normalised;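 active means mean inhibition of at least 50% after viability correction, with every replicate also passing that limit; inconclusive means mean reaches 50% but only one of two replicates passes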;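 further: firefly luciferase signal divided by Alamar Blue viability fluorescence both relative to DMSO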
TWEAK Fn14 block: inhibitors of TWEAK-Fn14 signaling, primary screen, luciferase reporter cells, uHTS | hit rate 2% among 360,000 | inhibition, % at 10 µM | TWEAK-stimulated Fn14 reporter cells, luciferase luminescence, 8 h; in the data active means inhibition above about 50%
FN deposit inh: inhibitors of fibronectin matrix deposition, primary screen, AH1F cells, Alexa488-fibronectin fluorescence, plate reader | AH1F fibroblasts, overnight | inhibition, % at 12.6 µM | hit rate 0.086% among 350,000;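 active means mean inhibition across replicates of 30% or more, regardless of how many single replicates reach that level; inconclusive means mean under 30% yet at least half of replicates reach 30%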;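 further: positive control wells lacked labelled fibronectin entirely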
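Material: AH1F fibroblasts assembling fluorescent fibronectin matrix; amount: 10000 AH1F cells/well; medium: DMEM, 2% serum; reagent: Alexa488-fibronectin, 24 nM final in well; dosing: single compound dose, delivered by pin transfer; incubation: 1 h adhesion, overnight exposure; detection: fluorescence after three HBSS washes, excitation 485 nm, emission 525 nm; measure: fibronectin deposition inhibition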
LGR2 antag: inhibitors of bursicon-induced LGR2 CRE-luciferase signal, primary screen, cell-based, HEK293, CRE-luciferase reporter, bursicon stimulation; bursicon-stimulated, 4 h; inhibition, % at 9.99 µM; hit rate 0.35% among 380,000; AID 720647, 2013;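 active means drop in luminescence signal, shown as inhibition above about 50% in the replicate tests, limit read from the data, passing the limit was not always enough; inconclusive means probably only some replicates passing the limit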;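 further: agonist challenge used bursicon conditioned medium at about half maximal strength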
An asterisk follows results filed as active; u = inconclusive; x = no result shown; ! = a repeat was not active. An excerpt weighted towards active compounds, which were near 2.3% of everything screened.

SMILES	XiGFP reactiv	TROY signal inh	EWS-Fli inh	TWEAK Fn14 block	FN deposit inh	LGR2 antag
COc1ccc(C(=O)/C=C/C(=O)N(CC(=O)NC2CCCCC2)Cc2cccs2)c(O)c1	0	42	64*	82*	-5	x
O=C(O)c1ccc(NNC(=S)Nc2cc(C(F)(F)F)ccc2Cl)cc1	x	47	-8	69*	-2	-15
O=C(/C=C/c1ccc2c(c1)OCCCO2)c1ccccc1O	0	56*	-35	75*	-1	-14
COc1cc(/C=C/C(=O)OCC(=O)Nc2ccccc2Sc2ccc(Cl)cc2)ccc1O	0	52*	x	36	7	5
CN(Cc1ccco1)c1ncnc2ccc(-c3ccc4c(ccn4C)c3)cc12	0	0	67*	-4	-1	-2
CN1N=C(c2ccc(F)c(F)c2)CSC1=NCc1ccccc1	0	-8	-5	-1	x	13
Nc1nc(-c2cc3c(cc2Cl)OCCO3)cs1	0	-34	-8	2	32*	-8
COc1cccc(N2CC(=O)Nc3c(oc4nc(-c5ccccc5)cc(C)c34)C2=O)c1	0	71*	-4	41	1	5
CCOc1ccc2nc(NC(=O)c3ccc(OC)c(S(=O)(=O)N4CCOCC4)c3)sc2c1	x	53*	x	44	6	x
COc1cc(/C=C/C(=O)c2ccc(NS(=O)(=O)c3ccc(C)cc3)cc2)cc(OC)c1O	0	0	x	60*	3	47
CCc1ccc(/C=C2\SC(N3CCCC3)=NC2=O)cc1	0	58*	1	41	4	-27
C[C@H](CO)N1C[C@H](C)[C@@H](CN(C)Cc2ccccc2)OCCCC[C@H](C)Oc2ccc(NC(=O)Nc3ccc4c(c3)OCO4)cc2C1=O	0	x	64*	x	1	8
Cc1ccc(S(=O)(=O)c2ccc(C)cc2)cc1	x	-7	-9	0	x	4
Cc1ccccc1C(=O)N1CCC2CC1c1cc(Cl)ccc12 (stereo unspecified)	x	81*	8	4	-2	-28
O=C(Nc1ccc(N2CCN(C(=O)c3ccccc3)CC2)c(Cl)c1)c1ccc(Br)o1	x	28	-8	38	x	89*
CCC(C)Sc1cc(-c2nc3ccccn3c2NC2CCCCC2)ccc1OC (stereo unspecified)	0	1	30	37	-16	53*!
Cc1ccccc1Nc1nc(NCc2ccco2)c2ccccc2n1	0	-19	-21	24	-5	-3
Cc1ccc(-n2nc3ccc(NC(=S)NC(=O)/C=C/c4ccco4)cc3n2)cc1	0	-27	-13	10	-9	-46
COc1ccc([C@H]2CC(=O)C=C(c3cc(Cl)ccc3OC)C2)cc1	0	5	47	28	-3	25
CC(C)NC(=O)N[C@H]1CC[C@@H](CC(=O)O)O[C@H]1CO	1	x	-4	x	-5	-1
CC(=O)c1c(C)oc2c1cc(O)c1ccccc12	0	-22	-1	-21	1	-9
O=C(CC1Nc2ccccc2NC1=O)Nc1ccc2c(c1)OCO2 (stereo unspecified)	0	-71	-31	-4	34*	2
c1csc(CCNc2ncnc3sc4c(c23)CCC4)c1	0	54*	17	61*	2	x
CC(=O)Nc1ccc(Nc2cc(C)nc3c(-c4ccccc4)cnn23)cc1	0	15	x	68*	14	-24
COCC(=O)N1CC2(CCN(C(=O)c3ccccn3)CC2)c2c(n(C)c3cc(OC)ccc23)[C@@H]1CO	0	x	-3	x	x	-11
SMILES	XiGFP reactiv	TROY signal inh	EWS-Fli inh	TWEAK Fn14 block	FN deposit inh	LGR2 antag
CC(=O)c1ccc(N2CCN(c3ccc(S(=O)(=O)NCCCN(C)C)cc3[N+](=O)[O-])CC2)cc1	0	5	38	10	7	4
O=C(Nc1ccc(F)cc1)N1CCCCN2[C@H](CO)[C@@H](c3ccc(C#Cc4ccccc4)cc3)[C@H]2C1	0	x	3	x	4	-11
CSc1nc2ccc(NC(=O)c3ccccn3)cc2s1	0	26	22	72*	-4	71*
Cc1cc(C2=NNC(=NC3CC3)SC2)c(C)n1-c1ccccc1F	0	89*	94*	104*	x	95*
NC(=O)c1cccc(-c2cnc(N)c(C(=O)c3cccnc3)n2)c1	x	51*	x	84*	x	x
Cn1nnnc1Sc1ncnc2scc(-c3cccc(S(C)(=O)=O)c3)c12	0	27	-17	61*	7	85*
c1ccc(OCCOCCOc2ccccc2)cc1	0	-37	-24	-13	0	-32
Fc1ccc(Cn2c(-c3cscn3)nc3ccccc32)c(Cl)c1	x	5	x	-24	2	x
COc1cccc(NC(=O)N[C@H]2CC[C@H](CC(=O)NCc3ccccn3)O[C@H]2CO)c1	0	x	-65	x	2	18
Cn1cnnc1Sc1nc([N+](=O)[O-])nn1C	0	-4	-6	-9	-4	-9
C[C@@H]1CN([C@H](C)CO)C(=O)Cc2cc(NC(=O)Nc3ccccc3)ccc2O[C@@H]1CN(C)C(=O)NC1CCCCC1	0	x	-1	x	0	-16
CC(=O)OC(=C(OC(C)=O)c1ccccc1)c1ccccc1	0	8	6	-1	4	16
Nc1nc(-c2ccc3c(c2)OCCO3)cs1	x	50	x	-29	x	x
Nc1nc(N)c2c(ccc3c2ccn3Cc2cccc([N+](=O)[O-])c2)n1	0	-22	39	79*	10	3
CC(=O)OC1COC(N2CCc3cc(Br)c([N+](=O)[O-])cc32)C(OC(C)=O)C1OC(C)=O (stereo unspecified)	x	2	x	2	5	x
O=C(N[C@H]1C=C[C@H](CC(=O)N2CCCCC2)O[C@H]1CO)c1ccc2c(c1)OCO2	0	x	2	x	9	1
CC(=O)c1ccc(-n2c(CCC(=O)O)ccc2-c2ccccc2)cc1	0	58*	-2	76*	8	-6
COc1cc(C2c3cc4c(cc3OC(Nc3ccc(C(=O)O)cc3)C2C)OCO4)cc(OC)c1OC (stereo unspecified)	1	16	52*	24	3	-9
O=C(C[C@H]1CC[C@H](NC(=O)C2CCC2)[C@H](CO)O1)NC1CCC1	0	x	2	x	x	-5
CC1(C(=O)NCc2ccccc2)Cc2c(-c3cccc(C(N)=O)c3)ccnc2O1 (stereo unspecified)	1	-7	58*	2	7	-20

Source: PubChem
